Laboratory results taken from ChEMBL document CHEMBL2331158, “Isocoumarin derivatives and benzofurans from a sponge-derived Penicillium sp. fungus” (2013).
In brackets after ≈: the same amount, converted by molar mass. Activity calls are given as the source filed them. The calls are words filed in the database; no cut-off is given here.

Tests used:
K562 = test: Cytotoxicity against human K562 cells assessed as cell viability after 6 days by MTT assay; assay type: functional, cell-based
A549 = test: Cytotoxicity against human A549 cells assessed as cell viability after 6 days by MTT assay; assay type: functional, cell-based
HL-60 = test: Cytotoxicity against human HL60 cells assessed as cell viability after 6 days by MTT assay; assay type: functional, cell-based
Vibrio parahaemolyticus = test: Antibacterial activity against Vibrio parahaemolyticus ATCC 17802 assessed as growth inhibition after 18 hrs by broth dilution method; assay type: functional; settings: ATCC 17802, 18 h
In short: (§1)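 Conventional broth dilution assay, run across a panel of nine bacterial strains (Gram-positive and Vibrio species included), with ciprofloxacin as the positive control.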

Staphylococcus aureus = test: Antibacterial activity against Staphylococcus aureus ATCC 27154 assessed as growth inhibition after 18 hrs by broth dilution method; assay type: functional; settings: ATCC 27154, 18 h; in short: as §1
Staphylococcus = test: Antibacterial activity against Staphylococcus albus ATCC 8799 assessed as growth inhibition after 18 hrs by broth dilution method; assay type: functional; settings: ATCC 8799, 18 h; in short: as §1
Bacillus cereus = test: Antibacterial activity against Bacillus cereus ACCC 11077 assessed as growth inhibition after 18 hrs by broth dilution method; settings: ACCC 11077, 18 h

Row | SMILES | MIC (Staphylococcus aureus) [µM] | MIC (Staphylococcus) [µM] | MIC (Bacillus cereus) [µM] | Activity (K562) | Activity (A549) | Activity (HL-60) | MIC (Vibrio parahaemolyticus) [µM]
1 | CC(=O)c1coc2c(O)cc(O)cc12 [PENICIFURAN D] | > 25 | 25 (≈ 4.8 µg/mL) | 25 (≈ 4.8 µg/mL) | inactive | inactive | inactive | 25 (≈ 4.8 µg/mL)
2 | COc1cc(O)cc2c(COC(C)=O)c(C)oc12 [PENICIFURAN B] | > 25 | 12.5 (≈ 3.13 µg/mL) | > 25 | inactive | inactive | inactive | > 25
3 | CC(=O)CCC[C@@H]1Cc2cccc(O)c2C(=O)O1 [ASPERGILLUMARIN A] | > 25 | 12.5 (≈ 3.1 µg/mL) | > 25 | inactive | inactive | inactive | > 25
4 | C[C@H](O)CCC[C@@H]1Cc2cccc(O)c2C(=O)O1 [ASPERGILLUMARIN B] | > 25 | 12.5 (≈ 3.13 µg/mL) | > 25 | inactive | inactive | inactive | > 25

Now from value to molecule, other results behind:

Row | MIC (Staphylococcus aureus) [µM] | MIC (Staphylococcus) [µM] | MIC (Bacillus cereus) [µM] | SMILES | Activity (K562) | Activity (A549) | Activity (HL-60) | MIC (Vibrio parahaemolyticus) [µM]
5 | 12.5 (≈ 2.4 µg/mL) | 25 (≈ 4.8 µg/mL) | 12.5 (≈ 2.4 µg/mL) | Cc1oc2c(O)cc(O)cc2c1C=O [PENICIFURAN C] | inactive | inactive | inactive | > 25
6 | 12.5 (≈ 2.98 µg/mL) | > 25 | 6.25 (≈ 1.49 µg/mL) | CC(O)c1coc(=O)c2c(O)cc(O)c(O)c12 (stereo not given) | inactive | inactive | inactive | 6.25 (≈ 1.49 µg/mL)
7 | 25 (≈ 5.21 µg/mL) | 3.13 (≈ 0.652 µg/mL) | 12.5 (≈ 2.6 µg/mL) | COc1cc(O)cc2c(CO)c(C)oc12 [PENICIFURAN A] | inactive | inactive | inactive | 25 (≈ 5.21 µg/mL)
8 | 12.5 (≈ 2.98 µg/mL) | > 25 | > 25 | O=c1oc(CO)c(CO)c2cc(O)cc(O)c12 [PENICIMARIN F] | inactive | inactive | inactive | > 25
9 | 0.16 (≈ 0.053 µg/mL) | 0.312 (≈ 0.103 µg/mL) | 0.625 (≈ 0.207 µg/mL) | O=C(O)c1cn(C2CC2)c2cc(N3CCNCC3)c(F)cc2c1=O [CIPROFLOXACIN] | – | – | – | 0.16 (≈ 0.053 µg/mL)
